# RGS4 inh: RGS4 inhibitors, primary screen, cell-based, HEK293 M3R inducible RGS4, calcium flux. 0.45% of 310,000 active. Regulator of G-protein signaling 4 (Homo sapiens), P49798. Fluo-4 calcium flux; stronger effect = higher value; triggered by carbachol at its EC20. B-score at 10 µM;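 active = B-score, a plate-corrected calcium signal, over three deviations above library mean, with baseline fluorescence within five deviations of library mean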;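 note: RGS4 expression induced by doxycycline in cells with stable M3 receptor; B-score is computed from the integrated fluorescence ratio over baseline after carbachol; higher B-score means a larger calcium signal and so more RGS4 inhibition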
# Target sequence (P49798 whole entry, looked up): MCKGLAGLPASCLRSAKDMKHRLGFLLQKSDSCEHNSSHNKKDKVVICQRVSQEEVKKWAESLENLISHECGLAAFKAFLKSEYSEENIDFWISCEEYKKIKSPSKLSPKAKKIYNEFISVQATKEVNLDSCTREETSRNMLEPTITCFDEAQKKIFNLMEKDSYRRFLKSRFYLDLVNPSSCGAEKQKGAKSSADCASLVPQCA
# RGS4 pot: RGS4 potentiators or activators, primary screen, cell-based, HEK293 M3R inducible RGS4, calcium flux; carbachol calcium flux Fluo4; stronger effect = lower value; B-score at 10 µM; 0.92% of 310,000 active; AID 463111, 2010;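 active = B-score of the integrated calcium signal more than 4 SD below the library mean, with starting fluorescence not abnormally high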;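 note: negative B-score means reduced calcium response which marks RGS4 activation or potentiation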
#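 Reagent: ECmax carbachol challenge; Test system: M3R-expressing HEK293 line, RGS4 induced by doxycycline; Schedule: overnight RGS4 induction, 30 min dye load 37 °C, 20 min compound RT; Detection: calcium dye Fluo4 fluorescence; Read-out: Agonist-evoked peak-minus-minimum fluorescence over baseline, integrated ratio, B score.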
# MrgX1 agonist: agonists of human MrgX1 receptor, primary screen, HEK293 cells, Fluo-4 calcium flux; Fluo-4 calcium fluorescence, agonist mode; stronger effect = higher value; B-score at 10 µM; Mas-related G-protein coupled receptor member X1 (Homo sapiens), Q96LB2; 0.44% of 310,000 active;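 active = calcium response B-score plate-corrected fluorescence ratio at least 3 library SD, with starting fluorescence B-score inside 5 SD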
# Target sequence (Q96LB2 whole entry, looked up): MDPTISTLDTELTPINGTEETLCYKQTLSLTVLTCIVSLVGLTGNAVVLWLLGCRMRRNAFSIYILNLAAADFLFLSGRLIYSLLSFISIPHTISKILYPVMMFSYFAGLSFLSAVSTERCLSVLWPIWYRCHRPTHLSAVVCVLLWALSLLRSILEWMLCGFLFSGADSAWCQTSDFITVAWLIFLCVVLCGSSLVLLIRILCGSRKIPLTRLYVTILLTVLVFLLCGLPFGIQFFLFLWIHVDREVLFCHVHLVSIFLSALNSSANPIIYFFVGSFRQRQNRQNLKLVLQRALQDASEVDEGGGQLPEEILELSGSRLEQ
#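 Material: MrgX1-expressing HEK293 cells / Dosing: compound as first of three additions / Incubation: overnight seeding, then 1 h dark dye loading / Signal: Fluo-4 NW calcium fluorescence / Evaluation: B-scored fluorescence response ratio / Benchmarks: positive and negative control wells on each plate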
# MrgX1 antag: antagonists of human MrgX1 receptor, primary screen, HEK293 cells, Fluo-4 calcium flux. BAM8-22 antagonism; stronger effect = lower value. 1.3% of 310,000 active. Mas-related G-protein coupled receptor member X1 (Homo sapiens), Q96LB2. B-score at 10 µM. AID 588676, 2011;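 active = calcium-response B-score plate-corrected more than 3 library SD below zero, starting fluorescence within 5 deviations, no agonist response on first addition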;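 note: peak minus trough fluorescence over baseline after final BAM8-22 challenge near maximal dose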
# MrgX1 PAM: positive allosteric modulators of MrgX1, primary screen, HEK293 cells, Fluo-4 calcium flux; Mas-related G-protein coupled receptor member X1 (Homo sapiens), Q96LB2; FDSS; stronger effect = higher value; B-score at 10 µM; 0.63% of 310,000 active; AID 588675, 2011;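 active = plate-corrected calcium response at least 3 library SD above typical, normal starting fluorescence, not activating the receptor alone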;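 note: compound read alongside a low EC10 to EC30 dose of BAM8-22 agonist; peak minus trough fluorescence over baseline measured at the second addition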
# Cl transport mod: KCC2 cotransporter modulators, thallium flux, primary screen, cell-based, HEK293 KCC2, FluoZin-2 fluorescence, MLSMR. Solute carrier family 12 member 5 (Homo sapiens), Q9H2X9. 2.2% of 190,000 active. KCC2 cells, thallium flux FluoZin-2 fluorescence. AID 1456, 2008. B-score of Tl+ flux slope (higher = more flux/activation; lower = inhibition) at 10 µM;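 active = thallium flux slope and its plate-corrected score both differing from the plate sample mean at a set confidence after two filtering rounds, in either direction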;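 note: slope of fluorescence scaled to starting intensity during 10 to 20 s after thallium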
# MrgX1 ant reconf: MrgX1 receptor antagonists, duplicate retest, confirmation, HEK293 cells, Fluo-4 calcium flux | shares compounds with MrgX1 antag | BAM8-22 calcium flux; stronger effect = lower value | remaining BAM8-22 calcium response % of control (stronger effect = lower value), % at 10 µM | 19% of 2,300 active;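 active = remaining agonist calcium response no higher than 100% minus 3 SD of agonist-only control wells, with starting fluorescence near control levels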;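 note: agonist BAM8-22 given at a near maximal EC90 to ECmax level; peak minus minimum fluorescence divided by baseline after agonist addition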
# HEK293 Ca flux: nonspecific calcium signal in parental HEK293, confirmation, counter-screen for MrgX1 antagonist project, parental HEK293 cells, Fluo-4 calcium flux. shares compounds with MrgX1 antag. Fluo-4 calcium fluorescence, FDSS. fluorescence ratio F(max-min)/F0 at 10 µM. 2% of 4,000 active. AID 624111, 2012;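 active = duplicate-averaged calcium fluorescence ratio at least three times the standard deviation of buffer wells, a nonspecific response in parental cells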
# HEK293 Ca counter: calcium response in parental HEK293 cells, primary screen, counter-screen for MrgX1 allosteric activator project, cell-based, Fluo-4 calcium flux, duplicate | shares compounds with MrgX1 antag | Fluo-4 fluorescence ratio; stronger effect = higher value | fluorescence ratio F(max-min)/F0 at 10 µM | 0.4% of 4,000 active;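 active = calcium fluorescence ratio, averaged over duplicates, at least 3 SD of the buffer-well ratio, meaning a nonspecific response in receptor-free cells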;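 note: untransfected parental HEK293 lacking MrgX1 used as counterscreen for MrgX1 allosteric activators; fluorescence change taken during the second addition on a kinetic imager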
# HEK293 Ca cntr2: calcium response in parental HEK293 cells, primary screen, counter-screen for MrgX1 agonist project, cell-based, Fluo-4 calcium flux, duplicate, agonist mode. shares compounds with MrgX1 antag. Fluo-4 calcium fluorescence (FDSS); stronger effect = higher value. fluorescence ratio F(max-min)/F0 at 10 µM. 8.7% of 4,000 active. AID 624115, 2012;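 active = calcium fluorescence ratio at least three times the spread of buffer wells, meaning a non-specific response in parental cells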
# * marks the source's active call; other numbers are inactive results; i = inactive; x = not tested or not shown; ! = a repeat was not active. Shown are actives, neighbours in structure and some others; about 4.7% of the full set was active somewhere.
SMILES,RGS4 inh,RGS4 pot,MrgX1 agonist,MrgX1 antag,MrgX1 PAM,Cl transport mod,MrgX1 ant reconf,HEK293 Ca flux,HEK293 Ca counter,HEK293 Ca cntr2
C[C@H](NC(=O)c1nc[nH]c1C(=O)N[C@@H](CCCCNC(=O)OC(C)(C)C)C(=O)OC(C)(C)C)C(=O)OCc1ccccc1,i,i,i,i,i,x,x,x,x,x
CC(C)(C)C(=O)Nc1nnc(-c2ccncc2)o1,i,i,i,i,i,1.5,x,x,x,x
CCOc1ccccc1C(=O)NC(C)c1ccc2c(c1)OCO2 (centres undefined),i,i,i,-5.3*,i,-2.3,i,i,i,i
Nc1nonc1-n1nnc(C(=O)N/N=C/c2ccco2)c1CSc1ccccc1,i,i,i,i,i,x,x,x,x,x
Cc1cc(C)c(S(=O)(=O)N2CCCc3ccccc32)c(C)c1,i,i,i,-7.1*,i,x,i,i,i,52*
COc1cccc(C2=CC(c3ccccc3)n3nnnc3N2)c1 (centres undefined),i,i,i,-5.6*,i,-1.5,i,i,i,i
CN(C)c1ccc(/C=C/c2ccc3ccccc3n2)cc1,i,i,i,-6.9*,i,0.11,i,0.55*,i,i
CCCCC(=O)NC(=S)Nc1ccccc1N1CCCCC1,i,i,i,i,i,0.25,x,x,x,x
CC(C)Oc1ccc(C(=O)N2CCN(C(=O)c3ccco3)CC2)cc1,i,i,i,i,i,x,x,x,x,x
COc1ccc(C2NC(C(=O)O)Cc3c2[nH]c2ccccc32)cc1OC (centres undefined),i,i,i,-6.7*,i,x,i,i,i,i
Cc1ccc(S(=O)(=O)N2CCN(C(=O)c3ccnn3C)CC2)cc1C,i,i,i,-5.7*,i,x,i,i,i,i
NC(=O)c1ccc(NC(=O)C2CCCO2)cc1 (centres undefined),i,i,i,-5.9*,i,-0.1,i,i,i,i
Cc1ccccc1OCC(O)Cn1c(=N)n(CCN2CCOCC2)c2ccccc21 (centres undefined),i,i,i,-8.5*!,i,0.034,i,i,i,i
Cc1cc(C)n(-c2nc3ccccc3nc2Nc2ccc(CC(=O)O)cc2)n1,i,i,i,-7.6*,i,-0.92,i,i,i,i
N#CCSc1nnc(C2CCCCC2)n1Cc1ccccc1,i,i,i,-7.1*,i,0.72,i,i,i,i
O=C(c1ccccc1)c1c(O)nc(-c2ccccc2)n(-c2ccccc2)c1=O,i,i,i,-8*,i,0.66,i,i,i,i

# Compound activity: PubChem BioAssay, several laboratories
